Experiment [1] deals with HL-60. Kind of experiment: Induction of apoptosis in human HL60 cells assessed as late apoptotic cells at 1.5 uM after 72 hrs by Annexin-V-FITC/propidium iodide staining based flow cytometric method (reference value: 2.53%). The format is functional. A general note: Flow cytometry measures light scatter and fluorescence of single cells or particles in a stream.
The test system of experiment [2] is HL-60. Kind of experiment: Induction of mitochondrial membrane potential loss in human HL60 cells assessed as intact mitochondrial membrane potential at 0.06 uM after 24 hrs by JC1 staining based flow cytometric method (reference value: 99.42%). The format is functional.
The test system of experiment [3] is HL-60. Kind of experiment: Cell cycle arrest in human HL60 cells assessed as accumulation at G2 phase at 0.3 uM after 24 hrs by propidium iodide staining based flow cytometric method (reference value: 30.93%). The class given is functional.
The subject of experiment [4] is HL-60. Kind of experiment: Induction of apoptosis in human HL60 cells assessed as early apoptotic cells at 1.5 uM after 48 hrs by Annexin-V-FITC/propidium iodide staining based flow cytometric method (reference value: 2.8%). The format is functional.
For experiment [5], the system named is HL-60. Kind of experiment: Induction of apoptosis in human HL60 cells assessed as early apoptotic cells at 1.5 uM after 24 hrs by Annexin-V-FITC/propidium iodide staining based flow cytometric method (reference value: 2.8%). The format is functional.
The test system of experiment [6] is HL-60. Kind of experiment: Induction of mitochondrial membrane potential loss in human HL60 cells assessed as intact mitochondrial membrane potential at 1.5 uM after 24 hrs by JC1 staining based flow cytometric method (reference value: 99.42%). The format is functional.
The subject of experiment [7] is HL-60. Kind of experiment: Induction of apoptosis in human HL60 cells at 1.5 uM by Annexin-V-FITC/propidium iodide staining based flow cytometric method. The class given is functional, cell-based. To be noted: TDE = time-dependent effect.
The subject of experiment [8] is HL-60. Kind of experiment: Induction of apoptosis in human HL60 cells assessed as late apoptotic cells at 1.5 uM after 24 hrs by Annexin-V-APC/7-AAD staining based flow cytometric method (reference value: 1.99%). The format is functional. The procedure, abridged: (§1)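 HL-60 are seeded overnight in six-well plates, then treated in triplicate with 0.06, 0.3 or 1.5 μM, or untreated, for 24 h. Cells are washed in PBS and taken up in annexin V binding buffer. Annexin V-APC is added for 15 min in the dark at 25 °C, and 7-AAD just before flow cytometry. Early apoptosis is annexin V-APC only; late apoptosis is annexin V-APC/7-AAD.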

The subject of experiment [9] is HL-60. Kind of experiment: Induction of morphological changes in human HL60 cells assessed as chromatin condensation at 0.06 to 1.5 uM after 24 hrs by Hoechst 33258 staining based fluorescence microscopic analysis. The class given is functional, cell-based.
Experiment [10] relates to HL-60. Kind of experiment: Induction of apoptosis in human HL60 cells assessed as live cells at 1.5 uM after 24 hrs by Annexin-V-APC/7-AAD staining based flow cytometric method (reference value: 95.31%). The class given is functional. An outline of the steps:
as §1

The subject of experiment [11] is HL-60. Kind of experiment: Cell cycle arrest in human HL60 cells assessed as accumulation at S phase at 1.5 uM after 24 hrs by propidium iodide staining based flow cytometric method (reference value: 25.75%). The class given is functional.
In experiment [12] the test system is HL-60. Kind of experiment: Induction of apoptosis in human HL60 cells assessed as live cells at 1.5 uM after 24 hrs by Annexin-V-FITC/propidium iodide staining based flow cytometric method (reference value: 94.19%). The format is functional.
In experiment [13] the test system is PC-3. Kind of experiment: Antiproliferative activity against human PC3 cells by MTT assay. The format is functional, cell-based. An outline of the steps: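 PC-3 (ATCC) in supplemented RPMI-1640 with 10% FBS at 37 °C, 5% CO2. Log-phase cells get graded concentrations in triplicate. MTT (5 mg/mL solution) is added for a further 4 h, then dissolved in DMSO and read at 490 nm. IC50 is from the average of three parallel experiments. Negative reference is 0.1% DMSO.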
Background: Tetrazolium assays rely on reduction of a dye to a coloured formazan, in cell work by metabolically active cells.

The test system of experiment [14] is HL-60. Kind of experiment: Induction of apoptosis in human HL60 cells assessed as late apoptotic cells at 0.3 uM after 24 hrs by Annexin-V-APC/7-AAD staining based flow cytometric method (reference value: 1.99%). The class given is functional. An outline of the steps:
as §1

Experiment [15] deals with HL-60. Kind of experiment: Induction of mitochondrial membrane potential loss in human HL60 cells assessed as intact mitochondrial membrane potential at 0.3 uM after 24 hrs by JC1 staining based flow cytometric method (reference value: 99.42%). The format is functional.
For experiment [16], the system named is HL-60. Kind of experiment: Induction of mitochondrial membrane potential loss in human HL60 cells assessed as collapse of the mitochondrial membrane potential at 0.3 uM after 24 hrs by JC1 staining based flow cytometric method (reference value: 0.58%). The class given is functional.

Activity calls are given as the source filed them. The calls are words filed in the database; no cut-off is given here.

Results on one compound are retold here after ChEMBL document CHEMBL4130550, “Antiproliferative Dimeric Aporphinoid Alkaloids from the Roots of Thalictrum cultratum” (J Nat Prod, 2017).

For orientation: IC50 means the point on the concentration scale where inhibition reaches its midpoint. On to `COc1cc2c(c(Oc3ccc(C[C@H]4c5cc(OC)c6c(c5CCN4C)OCO6)cc3)c1OC)C[C@H]1c3c(c(OC)c(OC)c(OC)c3-2)CCN1C`, for which the Activity came to 31.66% in experiment [1]; 75.9% in experiment [2]; 21.47% in experiment [3]; 28.78% in experiment [4]; 14.79% in experiment [5]; 40.9% in experiment [6]. The Activity result in experiment [7] was “Tde”; in experiment [8], 47.95%; in [10], 35.77%; in experiment [11], 48.45%; in experiment [12], 76.15%; in experiment [14], 6.3%. Besides, the Activity in experiment [15] was found to be 66.5%; in experiment [16], 33.5%. Besides, the result in experiment [9] was Active. Further, the IC50 in experiment [13] was 5.59 µM.
